Most compounds without a hit are left out; they make up all but 1.9% or so of the library.
Rtt109 Vps75 = blocks Candida albicans Rtt109/Vps75 acetyltransferase activity. AID 540336. hit rate 0.16% among 330,000. Q5AAJ8. inhibition, % at 34.9 µM. purified Rtt109/Vps75, ThioGlo CoA-SH fluorescence, 4 h;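 active = inhibition of at least 50% in every replicate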
Env fusion inh = HIV envelope-mediated fusion inhibition. HeLa-JRFL Env/CEM21 cell fusion, luciferase. inhibition, % at 12.3 µM. hit rate 1.1% among 360,000. AID 651610;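 active = mean replicate inhibition score of at least 50 and every replicate individually at or above 50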;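 also: 0% = plate neutral controls and 100% = maraviroc near 300 nM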
Glyco luc inh = blocks N-linked glycosylation in D54 reporter cells; D54 ERlucT glycosylation luciferase reporter, 24 h; percent of 100 nM tunicamycin response; reporter increase, % at 12.5 µM; hit rate 0.23% among 360,000;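 active = mean luciferase reporter signal, scaled so untreated is 0 and the glycosylation-blocking control 100, at or above a set limit in every replicate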;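 also: luciferase carries N-glycosylation sites so blocking glycosylation raises the light; 0% = median of neutral control wells and 100% = median of 100 nM tunicamycin wells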
SR-BI uptake up = enhances SR-BI lipid uptake from DiI-HDL; hit rate 0.096% among 320,000; activation, % at 12.5 µM; CHO ldlA[mSR-BI] cells, DiI-HDL uptake fluorescence, 3 h; 100 = double the neutral-control signal;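 active = mean replicate activation of at least 60% and every replicate at or above 60%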;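 also: 0% = median plate neutral-control signal and 100% = twice that signal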
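material = CHO ldlA[mSR-BI] cells | medium = Ham's F12 with 0.5% BSA, HEPES 25 mM, pH 7.4 | reagent = fluorescent DiI-HDL, 10 µg/mL final | compound dosing = single-point compound dose | incubation = 3 h, 37 °C | measured by = bottom-read fluorescence, 550/595 nm | measure = HDL uptake via cellular fluorescence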
SR-BI HDL uptake = blocks mouse SR-BI lipid uptake from DiI-HDL; Q61009; ldlA[mSR-BI] CHO cells, DiI-HDL uptake fluorescence, 3 h; inhibition, % at 12.5 µM; hit rate 0.96% among 320,000;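 active = mean replicate inhibition of at least 70% and a set share of replicates each scoring 70 or more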;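 also: 0% = median of neutral control wells and 100% = median of positive control wells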
Target sequence (Q61009 whole entry, looked up): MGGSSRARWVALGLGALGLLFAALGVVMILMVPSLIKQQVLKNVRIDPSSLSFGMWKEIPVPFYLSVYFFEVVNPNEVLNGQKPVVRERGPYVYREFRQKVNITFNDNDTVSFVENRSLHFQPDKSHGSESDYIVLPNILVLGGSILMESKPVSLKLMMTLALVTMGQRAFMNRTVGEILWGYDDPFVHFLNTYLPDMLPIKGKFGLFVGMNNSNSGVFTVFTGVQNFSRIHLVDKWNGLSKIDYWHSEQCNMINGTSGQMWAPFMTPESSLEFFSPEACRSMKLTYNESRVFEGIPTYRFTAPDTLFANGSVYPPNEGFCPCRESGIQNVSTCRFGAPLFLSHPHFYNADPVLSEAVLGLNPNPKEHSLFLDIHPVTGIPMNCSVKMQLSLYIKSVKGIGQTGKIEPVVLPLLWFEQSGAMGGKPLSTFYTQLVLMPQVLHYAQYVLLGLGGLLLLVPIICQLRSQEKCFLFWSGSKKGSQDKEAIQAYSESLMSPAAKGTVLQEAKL
PglD inh = blocks C. jejuni PglD acetyltransferase activity; inhibition, % at 12.5 µM; hit rate 0.098% among 360,000; purified PglD enzyme, DTNB colorimetric CoA detection; in the data active = inhibition above about 16%, passing the limit was not always enough
* = called active by the depositor; ? = inconclusive; . = no result given; ! = not confirmed by another sample; [ ] = dose if it differs, or a comment.

SMILES	Rtt109 Vps75	Env fusion inh	Glyco luc inh	SR-BI uptake up	SR-BI HDL uptake	PglD inh
COc1cccc(/C=C/C(=O)OCC(=O)c2c[nH]c3ccccc23)c1	-4.5	.	3.8	-5.5	5.5	-1.0
Cc1onc(-c2ccccc2)c1C(=O)N/N=C/c1ccc(Br)cc1	0.6	56.3*	-3.9	-1.6	1.6	-6.4
CCCC(=O)N(c1ccc2oc(=O)sc2c1)S(=O)(=O)c1cccs1	124.1*	.	4.6	-20.8	20.8	-1.1
CCCCN(C)CCCNC(=O)c1cc(=O)[nH]c2ccc(S(=O)(=O)N3CCCCC3C)cc12 (stereo not given)	-1.1	59.7*	-0.2	3.6	-3.6	.
COc1cc(/C=N/NC(=S)Nc2cccc(S(=O)(=O)N(C)C)c2)ccc1O	13.2	-2.1	0.2	-71.2	71.2*	-8.6
COc1cccc(S(=O)(=O)N2CCC3(CC2)CN(C(=O)Nc2cccc(F)c2)[C@@H](CO)c2[nH]c4cc(OC)ccc4c23)c1	.	72.4*[16.7 µM]	.	.	.	.
CCN(C[C@H]1N[C@H](CO)[C@@H]1c1ccc(-c2cccc(F)c2)cc1)C(=O)COC	.	.	.	.	.	-3.7
COc1ccccc1NC(=O)Nc1nc(CC(=O)NCc2ccc(F)cc2)cs1	19.6	4.0	-1.2	-72.5	72.5*	5.9
CCCN(C)C[C@H]1OCCCC[C@H](C)Oc2ccc(NC(=O)c3ccncc3)cc2C(=O)N([C@H](C)CO)C[C@H]1C	.	16.3[16.7 µM]	.	.	.	.
CCc1ccc2c(c1)C(c1ccc([N+](=O)[O-])cc1)=NNC(c1ccc(C)cc1)=N2	-5.2	-8.7	-3.1	-75.1	75.0*	-4.2
O=C(NCc1ccccc1)c1ccccc1	1.6	.	1.2	7.5	-7.5	-3.4
CN1CCN(C(=O)[C@H]2[C@H](CO)[C@H]3Cn4c(cccc4=O)[C@@H]2N3Cc2ccncc2)CC1	.	9.7[16.7 µM]	.	.	.	0.2
CC1CCCN(C(=O)c2ccc(S(=O)(=O)N3CCC(c4nc5ccccc5s4)CC3)cc2)C1 (stereo not given)	-0.6	67.8*	-1.4	-35.1	35.1	6.3
Cc1cccc(N2CCN(C(=O)C3CCN(c4ncnc5c4nc4n5CCCCC4)CC3)CC2)c1C	1.9	12.9	-0.9	-73.9	73.9*	3.5
CNC(=O)C[C@H]1CC[C@@H]2[C@@H](COc3ccc(NC(=O)c4ccc(F)cc4)cc3C(=O)N2C)O1	.	-11.0[16.7 µM]	.	.	.	.
CCOc1ccc(N(C(=O)/C=C/C(=O)Nc2cc(C)on2)C(C(=O)NC2CCCC2)c2ccccc2C)cc1 (stereo not given)	5.5	.	-7.6	14.7	-14.7	2.5
Cc1noc(C)c1S(=O)(=O)Nc1ccc2c(c1)C(=O)N([C@@H](C)CO)C[C@H](C)[C@@H](CN(C)C(=O)NC(C)C)O2	.	21.9[16.7 µM]	.	.	.	-0.7
CN(C)S(=O)(=O)c1ccc(Cl)c(NC(=O)CSc2nnnn2-c2ccc(O)cc2)c1	-2.5	12.2	-2.4	-63.9	63.9	.
C=CC[n+]1ccc(/C=C2\C=Cc3cc(C)ccc3N2CC)c2ccccc21	22.3	.	?	-92.3	92.3*	3.3
C[C@H](CO)N1C[C@H](C)[C@H](CN(C)C(=O)c2ccccc2)OCc2ccccc2-c2c(n(C)c3ccccc23)C1=O	.	57.5*	1.8	.	.	2.2
Cc1ccc(CNC(=O)CSc2nc3ccsc3c(=O)n2Cc2ccccn2)cc1	-12.8	?	2.6	28.6	-28.6	1.2
CCOC(=O)c1cnc2c(ccc3ccccc32)c1NCCCN(C)C	-4.1	-178.5	98.4*	24.8	-24.9	6.5
COc1ccc(N2CCn3c2nc2c3c(=O)n(CCCc3ccccc3)c(=O)n2C)c(OC)c1	4.7	73.3*	-5.6	-21.9	21.9	-1.5
C[C@@H]1CN([C@H](C)CO)C(=O)c2cc(C#Cc3ccccc3F)cnc2O[C@H]1CN(C)C(=O)C1CCOCC1	.	-2.1[16.7 µM]	.	.	.	7.1
COc1ccc(CC(=O)Nc2cccc(S(=O)(=O)N3CCCCCC3)c2)cc1OC	3.0	68.0*	-3.3	-48.0	48.0	-2.9
SMILES	Rtt109 Vps75	Env fusion inh	Glyco luc inh	SR-BI uptake up	SR-BI HDL uptake	PglD inh
C[C@H]1CN([C@@H](C)CO)C(=O)c2cccc(NC(=O)C3CCCCC3)c2O[C@@H]1CN(C)Cc1ccccc1	.	-18.4[16.7 µM]	.	.	.	2.3
O=c1[nH]c2ccccc2c2oc(CCl)nc12	77.8*	14.9	-1.9	.	.	.
CCOC(=O)c1ccc(-c2ccc(/C=N/NC(=O)c3cncc(Br)c3)o2)cc1	.	-35.3	-0.5	.	.	-2.3
CCC(=O)N1C[C@@H](C)[C@@H](OC)CN(C)C(=O)c2cc(NC(=O)c3ccc(F)cc3)ccc2OC[C@H]1C	.	12.0[16.7 µM]	.	.	.	2.4
COc1cccc(/C=N/NC(=S)NC2CC3CCC2C3)c1OC (stereo not given)	1.2	8.1	-0.7	-8.5	8.5	.
CCCC#Cc1cnc2c(c1)C(=O)N([C@H](C)CO)C[C@@H](C)[C@@H](CN(C)C(=O)C1CCCCC1)O2	.	-10.3[16.7 µM]	.	.	.	.
COc1ccc(C[C@@H]2CCn3cc(nn3)COC[C@H](Cc3ccccc3)NC2=O)cc1	.	7.6[16.7 µM]	.	.	.	.
Cc1ccc(S(=O)(=O)N(C)CC(=O)N2CCCC2)cc1	1.5	.	-1.4	-10.6	10.6	.
CC1CCC(=C(C#N)c2nc(-c3cc4ccccc4oc3=O)cs2)CC1 (stereo not given)	-3.3	.	-11.5	-76.1	76.1*	-3.6
C=CCN1C(=O)/C(=C2/Sc3ccc(OC)cc3N2C)SC1=Nc1cccc(O)c1	-1.7	4.9	-8.9	-102.0	102.0*	.
O=C(NCc1ccccc1F)c1ccc2c(c1)OCO2	-1.8	-39.3	-0.8	9.6	-9.6	0.1
CN1C(=O)c2cc(NC(=O)NCc3ccccc3)ccc2OC[C@H]2O[C@@H](CC(=O)O)CC[C@@H]21	.	-9.1[16.7 µM]	.	.	.	5.5
Nc1nc(Nc2ccccc2)sc1C(=O)c1ccccc1	-1.0	-12.6	28.5*	-14.5	14.5	3.9
CC(=O)c1c(C)[nH]c(C(=O)Nc2ccc(Cl)c(S(=O)(=O)N3CCOCC3)c2)c1C	-1.6	24.9	4.2	-79.4	79.4*	.
O=C(O)c1ccc(N/N=C/c2ccc(-c3ccccc3)cc2)cc1	24.4	-202.9	-5.4	3.7	-3.7	.
O=C(Nc1ccccc1C(=O)N1CCOCC1)C1CC(=O)N(c2ccc(F)cc2)C1 (stereo not given)	-9.8	-27.3	1.1	4.4	-4.4	-11.7
CCCOc1ccc2ccccc2c1/C=N/n1c(C)nnc1-n1nc(C)cc1C	-5.8	.	27.3*	-50.8	50.9	.
CCCC(=O)NC(c1cccc([N+](=O)[O-])c1)c1ccc2cccnc2c1O (stereo not given)	.	92.0*	-9.9	.	.	-0.3
O=C(c1cc(COc2ccc3ncccc3c2)on1)N1CCCC(O)C1 (stereo not given)	-0.4	23.3	-1.3	-14.2	14.2	-3.3
NC(=O)[C@H]1CC2(CC(c3cccc(NC(=O)COc4ccc(Cl)cc4)c3)=NO2)CN1C(=O)c1ccccc1C(=O)c1ccccc1 (stereo not given in full)	-2.9	1.4	1.3	-76.6	76.7*	0.4
